Test results published in ChEMBL document CHEMBL1123468, “Synthesis and antiviral activity of (E)-5-(2-bromovinyl)uracil and (E)-5-(2-bromovinyl)uridine” (1986).
In brackets after ≈: the same amount, converted by molar mass.

Experiments:
[1] = tested on: E6SM; assay: The concentration required to reduce the cytopathogenicity of HSV-1 (KOS) in E6SM cell culture by 50% in presence of 300 ug/mL dThd; assay type: functional; settings: Homo sapiens
Method in brief: (§1)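 Thymidine (dThd) was added to the E6SM culture medium alongside the test compound, and cells were infected with HSV-1 strain KOS. The endpoint is the minimum inhibitory concentration that reduces viral cytopathogenicity by 50%. The cytopathogenicity inhibition procedure follows the earlier-described method.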

[2] = tested on: E6SM; assay: The concentration required to reduce the cytopathogenicity of HSV-1 (KOS) in E6SM cell culture by 50% in presence of 100 ug/mL of Urd; assay type: functional; settings: Homo sapiens
Method in brief: (§2)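 E6SM cells infected with HSV-1 (KOS), with Urd or dUrd added alone or together with 6-aminothymine (50 μg/mL). The value is the minimum concentration that reduces viral cytopathogenicity by 50%.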

[3] = tested on: E6SM; assay: The concentration required to reduce the cytopathogenicity of HSV-1 (KOS) in E6SM cell culture by 50% in presence of 1 ug/mL of Urd; assay type: functional; settings: Homo sapiens; method in brief: as §2
[4] = tested on: E1 SM; assay: The compound was tested for its antiviral activity against HSV-1 (KOS) virus in E1SM cell line; assay type: functional, Homo sapiens
Method in brief: (§3)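 Virus-induced cytopathogenicity in cell culture, scored microscopically. The value is the minimum concentration that cuts viral cytopathogenicity by 50%. Normal cell morphology was also checked microscopically at up to 400 μg/mL.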

[5] = tested on: E6SM; assay: The compound was tested for its antiviral activity against HSV-1 (McIntyre) virus in E6SM cell culture; assay type: functional; settings: Homo sapiens; method in brief: as §3
[6] = tested on: T-21 (LR); assay: The compound was tested for its antiviral activity against HSV-1 (KOS) virus in T-21 (LR) cell line; assay type: functional; settings: Homo sapiens; method in brief: as §3
[7] = tested on: E6SM; assay: The concentration required to reduce the cytopathogenicity of HSV-1 (KOS) in E6SM cell culture by 50% in presence of 100 ug/mL of Urd and 50 ug/mL of 6-aminothymine; assay type: functional; settings: Homo sapiens; method in brief: as §2
[8] = tested on: E6SM; assay: The concentration required to reduce the cytopathogenicity of HSV-1 (KOS) in E6SM cell culture by 50% in presence of 1 ug/mL of Urd and 50 ug/mL of 6-aminothymine; assay type: functional; settings: Homo sapiens; method in brief: as §2
[9] = tested on: E6SM; assay: The concentration required to reduce the cytopathogenicity of HSV-1 (KOS) in E6SM cell culture by 50% in presence of 1 ug/mL of dUrd and 50 ug/mL of 6-aminothymine; assay type: functional; settings: Homo sapiens; method in brief: as §2
[10] = tested on: E6SM; assay: The concentration required to reduce the cytopathogenicity of HSV-1 (KOS) in E6SM cell culture by 50% in presence of 100 ug/mL dThd; assay type: functional; settings: Homo sapiens
Method in brief: (§4)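 E6SM cells infected with HSV-1 (KOS), with dThd added to the culture medium at the stated concentration. The value is the minimum concentration that reduces viral cytopathogenicity by 50%.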

[11] = tested on: PRK; assay: The compound was tested for its antiviral activity against HSV-1 (KOS) virus in PRK cell line; assay type: functional; settings: Oryctolagus cuniculus
Method in brief: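 Primary rabbit kidney cells infected with HSV-1 (KOS). The value is the minimum concentration that cuts viral cytopathogenicity by 50%. Cytotoxicity was judged as microscopically detectable alteration of cell morphology at up to 400 μg/mL.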

[12] = tested on: E6SM; assay: The compound was tested for its antiviral activity against HSV-1 (F) virus in E6SM cell culture; assay type: functional; settings: Homo sapiens; method in brief: as §3
[13] = tested on: E6SM; assay: The concentration required to reduce the cytopathogenicity of HSV-1 (KOS) in E6SM cell culture by 50% in absence of Urd; assay type: functional; settings: Homo sapiens; method in brief: as §2
[14] = tested on: E6SM; assay: The concentration required to reduce the cytopathogenicity of HSV-1 (KOS) in E6SM cell culture by 50% in presence of 10 ug/mL of dUrd; assay type: functional; settings: Homo sapiens; method in brief: as §2
[15] = tested on: E6SM; assay: The concentration required to reduce the cytopathogenicity of HSV-1 (KOS) in E6SM cell culture by 50% in presence of 10 ug/mL of dUrd and 50 ug/mL of 6-aminothymine; assay type: functional; settings: Homo sapiens; method in brief: as §2
[16] = tested on: E6SM; assay: The concentration required to reduce the cytopathogenicity of HSV-1 (KOS) in E6SM cell culture by 50% in presence of 100 ug/mL of dUrd and 50 ug/mL of 6-aminothymine; assay type: functional; settings: Homo sapiens; method in brief: as §2
[17] = tested on: E6SM; assay: The concentration required to reduce the cytopathogenicity of HSV-1 (KOS) in E6SM cell culture by 50% in presence of 1 ug/mL of dUrd; assay type: functional; settings: Homo sapiens; method in brief: as §2
[18] = tested on: E6SM; assay: The compound was tested for its antiviral activity against HSV-1 (KOS) virus in E6SM cell line; assay type: functional; settings: Homo sapiens; method in brief: as §3
[19] = tested on: Vero; assay: The compound was tested for its antiviral activity against HSV-1 (KOS) virus in vero cell line; assay type: functional; settings: Chlorocebus sabaeus; method in brief: as §3
[20] = tested on: E6SM; assay: The compound was tested for its antiviral activity against vaccinia virus in E6SM cell culture; assay type: functional; settings: Homo sapiens; method in brief: as §3
[21] = tested on: E6SM; assay: The concentration required to reduce the cytopathogenicity of HSV-1 (KOS) in E6SM cell culture by 50% in presence of 100 ug/mL of dUrd; assay type: functional; settings: Homo sapiens; method in brief: as §2
[22] = tested on: E6SM; assay: The compound was tested for its antiviral activity against vesicular stomatitis virus in E6SM cell culture; assay type: functional; settings: Homo sapiens; method in brief: as §3
[23] = tested on: E6SM; assay: The concentration required to reduce the cytopathogenicity of HSV-1 (KOS) in E6SM cell culture by 50% in presence of 30 ug/mL dThd; assay type: functional; settings: Homo sapiens; method in brief: as §1
[24] = tested on: HSF (VGS); assay: The compound was tested for its antiviral activity against HSV-1 (KOS) virus in HSF (VGS) cell line; assay type: functional; settings: Homo sapiens; method in brief: as §3
[25] = tested on: E6SM; assay: The compound was tested for its antiviral activity against TK-HSV-1 (B2006) virus in E6SM cell culture; assay type: functional; settings: Homo sapiens; method in brief: as §3
[26] = tested on: BALB/3T3; assay: The compound was tested for its antiviral activity against HSV-1 (KOS) virus in BALB/3T3 cell line; settings: Mus musculus
[27] = tested on: E6SM; assay: The concentration required to reduce the cytopathogenicity of HSV-1 (KOS) in E6SM cell culture by 50% in presence of 50 ug/mL of 6-aminothymine; assay type: functional; settings: Homo sapiens
Method in brief: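 E6SM cultures were infected with HSV-1 strain KOS. 6-Aminothymine or benzylacyclouridine was present in the medium together with the test compound. The value is the minimum concentration giving 50% reduction of viral cytopathogenicity, scored by the earlier-described cytopathogenicity inhibition procedure.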

[28] = tested on: E6SM; assay: The concentration required to reduce the cytopathogenicity of HSV-1 (KOS) in E6SM cell culture by 50% in presence of 10 ug/mL of Urd; assay type: functional; settings: Homo sapiens; method in brief: as §2
[29] = tested on: E6SM; assay: The concentration required to reduce the cytopathogenicity of HSV-1 (KOS) in E6SM cell culture by 50% in presence of 10 ug/mL dThd; assay type: functional; settings: Homo sapiens; method in brief: as §4
[30] = tested on: E6SM; assay: The compound was tested for its antiviral activity against HSV-2 (196) virus in E6SM cell culture; assay type: functional; settings: Homo sapiens; method in brief: as §3
[31] = tested on: Mo; assay: The compound was tested for its antiviral activity against HSV-1 (KOS) virus in MO cell line; assay type: functional; settings: Homo sapiens; method in brief: as §3
[32] = tested on: HEp-2; assay: The compound was tested for its antiviral activity against HSV-1 (KOS) virus in HEp-2M cell line; assay type: functional; settings: Homo sapiens; method in brief: as §3
[33] = tested on: E6SM; assay: The concentration required to reduce the cytopathogenicity of HSV-1 (KOS) in E6SM cell culture by 50% in presence of 1 ug/mL dThd; assay type: functional; settings: Homo sapiens; method in brief: as §4
[34] = tested on: HeLa; assay: The compound was tested for its antiviral activity against HSV-1 (KOS) virus in HeLa cell line; assay type: functional; settings: Homo sapiens; method in brief: as §3

| SMILES | MIC50 [1] | MIC50 [2] | MIC50 [3] | MIC50 [4] | MIC50 [5] | MIC50 [6] | MIC50 [7] | MIC50 [8] | MIC50 [9] | MIC50 [10] | MIC50 [11] | MIC50 [12] | MIC50 [13] | MIC50 [14] | MIC50 [15] | MIC50 [16] | MIC50 [17] | MIC50 [18] | MIC50 [19] | MIC50 [20] | also measured |
| --- | --- | --- | --- | --- | --- | --- | --- | --- | --- | --- | --- | --- | --- | --- | --- | --- | --- | --- | --- | --- | --- |
| Oc1ncc(/C=C/Br)c(O)n1 | > 400 µg/mL | 4 µg/mL | 2 µg/mL | 7 µg/mL (≈ 32.3 µM) | 4 µg/mL (≈ 18.4 µM) | 7 µg/mL (≈ 32.3 µM) | > 400 µg/mL | > 400 µg/mL | > 400 µg/mL | > 400 µg/mL | > 400 µg/mL | 4 µg/mL (≈ 18.4 µM) | 4 µg/mL (≈ 18.4 µM) | 0.7 µg/mL | 10 µg/mL | 7 µg/mL | 10 µg/mL | 7 µg/mL (≈ 32.3 µM) | > 400 µg/mL | > 400 µg/mL | MIC50 [21]: 0.7 µg/mL; MIC50 [22]: > 400 µg/mL; MIC50 [23]: > 400 µg/mL; MIC50 [24]: 7 µg/mL (≈ 32.3 µM); MIC50 [25]: > 200 µg/mL; MIC50 [26]: > 400 µg/mL; MIC50 [27]: > 400 µg/mL; MIC50 [28]: 7 µg/mL; MIC50 [29]: 70 µg/mL; MIC50 [30]: > 400 µg/mL; MIC50 [31]: > 400 µg/mL; MIC50 [32]: > 200 µg/mL; MIC50 [33]: 7 µg/mL; MIC50 [34]: 2 µg/mL (≈ 9.22 µM) |
| O=c1[nH]c(=O)n([C@H]2C[C@H](O)[C@@H](CO)O2)cc1/C=C/Br [BRIVUDINE] | > 400 µg/mL | 0.02 µg/mL | 0.04 µg/mL | 0.02 µg/mL (≈ 0.06 µM) | 0.02 µg/mL (≈ 0.06 µM) | 0.02 µg/mL (≈ 0.06 µM) | 0.02 µg/mL | 0.02 µg/mL | 0.01 µg/mL | 300 µg/mL | 0.007 µg/mL (≈ 0.021 µM) | 0.02 µg/mL (≈ 0.06 µM) | 0.02 µg/mL (≈ 0.06 µM) | 0.02 µg/mL | 0.02 µg/mL | 0.2 µg/mL | 0.01 µg/mL | 0.02 µg/mL (≈ 0.06 µM) | 0.4 µg/mL (≈ 1.2 µM) | 7 µg/mL (≈ 21 µM) | MIC50 [21]: 0.2 µg/mL; MIC50 [22]: > 400 µg/mL; MIC50 [23]: 70 µg/mL; MIC50 [24]: 0.04 µg/mL (≈ 0.12 µM); MIC50 [25]: 40 µg/mL (≈ 120 µM); MIC50 [26]: 0.1 µg/mL (≈ 0.3 µM); MIC50 [27]: 0.01 µg/mL; MIC50 [28]: 0.04 µg/mL; MIC50 [29]: 0.4 µg/mL; MIC50 [30]: 10 µg/mL (≈ 30 µM); MIC50 [31]: 0.007 µg/mL (≈ 0.021 µM); MIC50 [32]: 0.2 µg/mL (≈ 0.6 µM); MIC50 [33]: 0.02 µg/mL; MIC50 [34]: 0.04 µg/mL (≈ 0.12 µM) |
